In data set [1] the target is Proto-oncogene tyrosine-protein kinase LCK (Mus musculus, UniProt P06240). Nature of the data set: Inhibition of mouse LCK.
The subject of another data set is NFS-60. Nature of the data set: Antitumor activity in mouse M-NFS-60 cells allografted in po dosed CD-1 nude mouse assessed as inhibition of tumor cell growth in peritoneal cavity compound starting 1 hr before challenge twice a day for 4 days measured after 4 days. The class given is functional, organism-based. In a few lines:
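CD-1 nude female mice (22-26 g); 1 × 10^7 M-NFS-60 cells in PBS injected i.p. Oral dosing b.i.d. at 20 and 80 mg/kg as a suspension in 0.5% hydroxypropylmethylcellulose/0.1% Tween 80 (0.2 ml per mouse), starting 1 h before cell injection. Peritoneal cells recovered by cold PBS-heparin lavage on day 4 and counted by hemocytometer after crystal violet dilution. Mean ± SEM; Dunnett's test.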

For data set [2], the system named is Mus musculus. As to the kind of experiment: Inhibition of LPS-stimulated TNF production in mouse at 20 to 80 mg/kg, po administered 4.5 hr before LPS challenge and measured […] after LPS challenge. Type of data set: functional, organism-based.
A short description of data set [3]: Inhibition of human GST-tagged PKA using biotin-(6-amino caproic acid)-LRRASLGKKK-amide as substrate after 70 mins by scintillation proximity assay. An outline of the steps: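 Catalytic domains of human kinases expressed, isolated and assayed with ATP and the appropriate peptide substrate. Compound tested as a 10- to 12-point dose-response with a top concentration of 20 μM.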
A general note: Scintillation proximity formats need no separation of bound from free tracer.

Data set [4] relates to Osteoclast. As to the kind of experiment: Inhibition of human osteoclast degradation of bone assessed as bone slice resorbed at 1 uM after 3 days by immunocytochemistry (reference value: 26.6 +/- 4.7 %). Type of data set: functional. Particulars: 72 h.
In data set [5] the test system is Mus musculus. Nature of the data set: Inhibition of LPS-stimulated IL-6 production in mouse at 40 mg/kg, po administered 4.5 hr before LPS challenge measured […] after LPS challenge. Type of data set: functional.
Data set [6] relates to Osteoclast. Nature of the data set: Inhibition of human osteoclast degradation of bone assessed as reduction in actin ring formation per cm2 of bone at 3 uM after 3 days by immunocytochemistry (reference value: 1546 +/- 232 /cm2 of bone). The class given is functional.
Data set [7] has as its system Monocyte. Nature of the data set: Growth inhibition of CSF-1-stimulated freshly isolated human monocytes after 3 days by spectrophotometry. The class given is functional, cell-based. Particulars: 120 h, in the assay text read “after 5 days” for “after 3 days”. An outline of the steps: (§1)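 Cells cultured so that added serum or growth factor gave linear growth. Compound tested as a 10- to 12-point dose-response with a top concentration of 20 μM.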

For data set [8], the system named is Mus musculus. Nature of the data set: Inhibition of thioglycolate-induced macrophage influx into peritoneal cavity in mouse at 20 to 80 mg/kg, po BID. The class given is functional, organism-based. The note with it: TDE = time-dependent effect. An outline of the steps:
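Female C3H/HEN mice (22-26 g) were dosed orally with compound suspended in 0.5% hydroxypropylmethylcellulose/0.1% Tween 80 (0.2 ml per mouse). Thioglycolate (1.5 ml) was injected i.p. on day 0. On day 4, the peritoneum was lavaged with 5 ml cold PBS containing 40 units/ml heparin, and cells were counted by hemocytometer in 0.1% crystal violet. Data are mean ± SEM; Dunnett's test.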

The test system of data set [9] is Osteoclast. Nature of the data set: Inhibition of human osteoclast degradation of bone assessed as reduction in actin ring formation per cm2 of bone at 1 uM after 3 days by immunocytochemistry (reference value: 1546 +/- 232 /cm2 of bone). Type of data set: functional.
The target of data set [10] is T1, Protein kinase C zeta type (Homo sapiens, UniProt Q05513).
T1 sequence (Q05513 whole entry): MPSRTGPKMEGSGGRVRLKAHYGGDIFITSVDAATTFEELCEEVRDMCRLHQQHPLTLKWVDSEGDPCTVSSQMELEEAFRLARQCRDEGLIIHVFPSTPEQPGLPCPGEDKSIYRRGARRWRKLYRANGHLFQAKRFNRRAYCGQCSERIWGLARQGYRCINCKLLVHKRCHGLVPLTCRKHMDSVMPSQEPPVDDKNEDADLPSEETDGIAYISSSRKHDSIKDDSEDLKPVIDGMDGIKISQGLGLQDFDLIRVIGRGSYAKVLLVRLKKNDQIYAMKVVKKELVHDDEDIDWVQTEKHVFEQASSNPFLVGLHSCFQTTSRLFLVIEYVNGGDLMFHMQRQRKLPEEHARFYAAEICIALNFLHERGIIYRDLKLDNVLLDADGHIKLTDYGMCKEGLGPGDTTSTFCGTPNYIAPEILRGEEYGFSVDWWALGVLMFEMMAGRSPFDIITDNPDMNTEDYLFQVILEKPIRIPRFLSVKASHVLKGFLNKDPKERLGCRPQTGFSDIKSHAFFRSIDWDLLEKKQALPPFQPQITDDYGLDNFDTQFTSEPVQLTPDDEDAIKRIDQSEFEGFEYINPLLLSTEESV
As to the kind of experiment: Inhibition of human His-tagged PKCz using biotin-(amino hexanoic acid)-FKLKRKGSFKKFA-CONH2 as substrate after 40 mins by scintillation proximity assay. In a few lines: (§2)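 Catalytic domains of the human kinases were expressed, isolated and assayed with ATP and the appropriate substrate. Compound was tested as a 10- to 12-point dose-response up to a maximal 20 μM.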

Data set [11] deals with Monocyte. As to the kind of experiment: Effect on LPS-induced IL-6 production in human monocytes at 0.03906 to 20 uM preincubated for 30 mins before LPS stimulation measured after 20 hrs by ELISA. The class given is functional, cell-based. (ELISA stands for enzyme-linked immunosorbent assay.)
A short description of data set [12]: Protein binding in cell-culture media with rat plasma at 3 uM. The note with it: read-out: PB (converted). The class given is ADME, cell-free. In a few lines: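 Compound at 3 μM was added to triplicate samples and incubated 1 h at 37°C. Samples were centrifuged through a 30,000-MW filter (1,500 × g, 15 min, 4°C). Percent bound was calculated from compound concentrations in the filtrate and retentate.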

Data set [13] is described as follows: Cmax in mouse at 80 mg/kg, po. Type of data set: ADME, organism-based. Further details: dose 80 mg/kg, route oral. The note with it: in vivo. In a few lines: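 Female mice given single oral doses (20 or 80 mg/kg) in 0.5% HPMC/0.1% Tween 80. Three mice killed with CO2 per time point; plasma extracted with isopropyl alcohol/acetonitrile, then vortexed, sonicated and centrifuged. Quantified by LC/MS (APCI positive mode, multiple-reaction monitoring) against a standard curve prepared in plasma.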

The subject of data set [14] is Osteoclast. Nature of the data set: Inhibition of human osteoclast attachment to plastic surface assessed cells per cm2 of plastic at 3 uM after 3 days by immunocytochemistry (reference value: 9723 +/- 1380 cells/cm2 of plastic). Type of data set: functional. An outline of the steps:
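Human PBMCs from a healthy volunteer (5 × 10^5 cells in MEM/10% FCS) were seeded on plastic coverslips with RANKL and CSF-1 (30 ng/ml each) for 10 days, with medium changed every 3 days. Compound was added on day 10 (0.1% DMSO final). On day 13, total cells on the coverslips were counted by immunocytochemistry. Data are mean ± SEM.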

Data set [15] relates to Osteoclast. As to the kind of experiment: Inhibition of human osteoclast degradation of bone assessed as reduction in 23C6(+) cells with more than 3 nuclei per cm2 of bone at 3 uM after 3 days by immunocytochemistry (reference value: 854 +/- 122 cells/cm2 of bone). The class given is functional.
Data set [16] concerns the target Protein kinase C beta type (Homo sapiens, UniProt P05771). Nature of the data set: Inhibition of human PKCb1 catalytic domain after by scintillation counting. An outline of the steps:
as §2

A short description of data set [17]: Growth inhibition of CSF1-stimulated mouse M-NFS-60 cells after 3 days by spectrophotometry. Particulars: NFS-60, 72 h. Type of data set: functional. In a few lines: as §1
In data set [18] the test system is Osteoclast. Nature of the data set: Inhibition of human osteoclast degradation of bone assessed as reduction in actin ring formation per cm2 of bone at 10 uM […] by immunocytochemistry (reference value: 1546 +/- 232 /cm2 of bone).

Active and inactive are the calls of the source. The rule behind the calls is not given here.

The values below come from ChEMBL document CHEMBL1955811, “Inhibition of colony-stimulating-factor-1 signaling in vivo with the orally bioavailable cFMS kinase inhibitor GW2580” (Proc Natl Acad Sci U S A, 2005).

Sequence of Proto-oncogene tyrosine-protein kinase LCK (P06240 whole entry): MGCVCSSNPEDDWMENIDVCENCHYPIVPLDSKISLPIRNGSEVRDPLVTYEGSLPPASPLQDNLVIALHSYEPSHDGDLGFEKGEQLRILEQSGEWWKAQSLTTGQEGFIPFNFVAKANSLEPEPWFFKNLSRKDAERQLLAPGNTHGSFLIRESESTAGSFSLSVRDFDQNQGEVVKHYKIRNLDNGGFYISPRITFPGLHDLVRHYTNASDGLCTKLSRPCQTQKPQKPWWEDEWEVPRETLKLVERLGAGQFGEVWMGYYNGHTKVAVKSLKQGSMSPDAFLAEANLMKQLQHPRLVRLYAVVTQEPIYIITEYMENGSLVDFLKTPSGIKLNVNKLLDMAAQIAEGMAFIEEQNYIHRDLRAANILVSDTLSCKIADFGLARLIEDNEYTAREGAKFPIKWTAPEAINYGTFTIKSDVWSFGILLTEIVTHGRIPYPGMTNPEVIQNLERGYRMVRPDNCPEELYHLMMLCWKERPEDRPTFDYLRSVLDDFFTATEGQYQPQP
Sequence of Protein kinase C beta type (P05771 whole entry, the tested form may be a part): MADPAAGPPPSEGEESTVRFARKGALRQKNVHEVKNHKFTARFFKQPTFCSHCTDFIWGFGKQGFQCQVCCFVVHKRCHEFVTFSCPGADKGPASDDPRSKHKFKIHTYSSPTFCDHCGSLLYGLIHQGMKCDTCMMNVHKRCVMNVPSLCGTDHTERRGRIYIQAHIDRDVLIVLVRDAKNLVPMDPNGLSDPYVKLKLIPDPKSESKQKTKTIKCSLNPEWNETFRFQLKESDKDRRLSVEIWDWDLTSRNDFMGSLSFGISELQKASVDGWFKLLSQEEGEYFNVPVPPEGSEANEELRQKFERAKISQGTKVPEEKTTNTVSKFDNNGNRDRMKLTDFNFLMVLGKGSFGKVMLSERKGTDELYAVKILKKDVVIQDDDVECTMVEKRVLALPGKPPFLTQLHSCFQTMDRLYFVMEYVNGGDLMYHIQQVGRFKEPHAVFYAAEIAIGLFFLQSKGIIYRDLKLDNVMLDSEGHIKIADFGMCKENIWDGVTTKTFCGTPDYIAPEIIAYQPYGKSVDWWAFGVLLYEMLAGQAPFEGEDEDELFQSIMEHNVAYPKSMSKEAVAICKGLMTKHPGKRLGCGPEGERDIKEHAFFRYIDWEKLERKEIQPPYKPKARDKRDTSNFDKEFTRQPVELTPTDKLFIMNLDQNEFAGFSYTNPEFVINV

One may read the IC50 as the point on the concentration scale where inhibition reaches its midpoint. Read a low IC50 as greater potency in that assay. Usually inhibition in vivo stands for the drop in the measured response relative to a control, in per cent. For orientation: Cmax means the maximum level reached in the sampled fluid or tissue. For `COc1ccc(COc2ccc(Cc3cnc(N)nc3N)cc2OC)cc1` [GW632580X], the IC50 in data set [1] is more than 10 µM; in data set [3], more than 10 µM; with Monocyte [7], 0.47 µM; in data set [10] it was more than 24 µM; in data set [16] it was more than 13 µM; in data set [17] it was 0.33 µM. Moreover, the “growth inhibition (GI)” value in the data set on NFS-60 was “Dose-dependent effect”. Also, the inhibition entry with Mus musculus [2] is “Active”. In addition, the bone resorption (%) at 1 µM in the data set with Osteoclast [4] amounted to 3.3%. For the same compound, the inhibition in vivo at 40 mg/kg in the data set on Mus musculus [5] was -28%. Further, the Activity with Osteoclast [6] is 148 /cm2; in the data set on Osteoclast [9] it was 479 /cm2; in the data set with Osteoclast [14] it was 3369 /cm2; with Osteoclast [15] it was 120 /cm2; with Osteoclast [18], 0 /cm2. The inhibition entry in the data set on Mus musculus [8] was “tde”. Moreover, the outcome in the data set on Monocyte [11] was inactive. In addition, the fraction unbound at 3 µM in data set [12] was 0.05. The compound further gave a Cmax in [13] of 5.6 µM.
